Results collected from several papers.
Protocols differ between the studies behind these lines.
SLCO2B1: Solute carrier organic anion transporter family member 2B1 (SLCO2B1, Homo sapiens, UniProt O94956)
ACSL4: Long-chain-fatty-acid--CoA ligase 4 (ACSL4, Homo sapiens, UniProt O60488)
CDK7 with cyclin H: Cyclin-dependent kinase 7, with cyclin H (CDK7, Homo sapiens, UniProt P50613)
HDAC6: Protein deacetylase HDAC6 (HDAC6, Homo sapiens, UniProt Q9UBN7)

Compound	target	test	IC50 [nM]
CCc1oc2ccccc2c1C(=O)c1cc(Br)c(O)c(Br)c1	SLCO2B1	transporter uptake, inhibitor, radiometric	209
CN1CCC(CNc2ccc3ncc(-c4cccc(OC(F)(F)F)c4)n3n2)CC1	5-hydroxytryptamine receptor 1B (HTR1B, Homo sapiens, UniProt P28222)	cAMP, agonist	95
CN(CCOc1cccc(CC2SC(=O)NC2=O)c1)c1ccccc1 (stereo not shown)	ACSL4	enzyme activity, inhibitor	10100
CNS(=O)(=O)c1ccc(Nc2ncc(C(F)(F)F)c(N3CCC(C)(O)CC3)n2)c(C)c1	CDK7 with cyclin H	enzyme activity, inhibitor, radiometric	1970
CCC(CC)COC(=O)[C@H](C)N[P@](=O)(OC[C@H]1O[C@@](C#N)(c2ccc3c(N)ncnn23)[C@H](O)[C@@H]1O)Oc1ccccc1	Liver carboxylesterase 1 (CES1, Homo sapiens, UniProt P23141)	enzyme activity, inhibitor, absorbance	36200
CCc1oc2cc(F)ccc2c1C(=O)c1cc(Br)c(O)c(Br)c1	SLCO2B1	transporter uptake, inhibitor, radiometric	749
Cc1c(C)c2c(c(C)c1O)CCC(C)(COc1ccc(CC3SC(=O)NC3=O)cc1)O2 (stereo not shown)	ACSL4	enzyme activity, inhibitor	26300
COCCN1CCN(Cc2ccc(-c3n[nH]c4c3C(=O)c3c(NC(=O)NN5CCOCC5)cccc3-4)cc2)CC1	Protein kinase 6 (Plasmodium falciparum, UniProt Q8IDW1)	enzyme activity, inhibitor, radiometric	832
COC(=O)/C=C/c1ccc(OCCN(C)C(=O)c2ccccc2)cc1	ACSL4	enzyme activity, inhibitor	380
COc1ccc(N(Cc2csc(-c3ccc(C)cc3)n2)C(=O)CCCCCC(=O)NO)cc1	HDAC6	enzyme activity, inhibitor	2.5
COC(=O)CCCc1ccc(OCCN(C)c2ccccc2)cc1	ACSL4	enzyme activity, inhibitor	> 50000
O=C(NO)c1ccc(Cn2cnc3c(Nc4ccc(F)c(Cl)c4)ncnc32)cc1	HDAC6	enzyme activity, inhibitor, fluorescence	6.17
CN1C(=O)SC(Cc2ccc(OCCN(C)c3ccccn3)cc2)C1=O (stereo not shown)	ACSL4	enzyme activity, inhibitor	4500
CNS(=O)(=O)c1ccc(Nc2ncc(C(F)(F)F)c(N3CCCC(C)(O)C3)n2)c(C)c1 (stereo not shown)	CDK7 with cyclin H	enzyme activity, inhibitor, radiometric	2510
O=C(/C=C/c1ccc(O)c(O)c1)O[C@H]1[C@H](O)[C@@H](O)[C@H](OCCc2ccc(O)c(O)c2)O[C@@H]1CO	3-hydroxy-3-methylglutaryl-coenzyme A reductase (HMGCR, Homo sapiens, UniProt P04035)	enzyme activity, inhibitor, absorbance	73500
COc1ccc(Nc2ncnc3c2ncn3Cc2ccc(C(=O)NO)cc2)cc1	HDAC6	enzyme activity, inhibitor, fluorescence	< 2
CN(CCOc1ccccc1)c1ccccn1	ACSL4	enzyme activity, inhibitor	> 50000
CN(CCCCCCNC(=O)CNc1cccc2c1C(=O)N(C1CCC(=O)NC1=O)C2=O)Cc1cn(Cc2ccc(C(=O)NO)cc2)c2ccccc12 (stereo not shown)	HDAC6	enzyme activity, inhibitor, fluorescence	26
CN(CCOc1ccc(CC2SC(=O)NC2=O)cc1)c1ccccn1 (stereo not shown)	ACSL4	enzyme activity, inhibitor	1100
CN(C)C(=O)c1cc2cnc(Nc3ccc(-c4cccc5c(=O)cc(N6CCOCC6)oc45)cc3)nc2n1C1CCCC1	CDK7 with cyclin H	enzyme activity, inhibitor	> 10000
CN(CCCCCCNC(=O)COc1ccc(C2CCC(=O)NC2=O)cc1)Cc1cn(Cc2ccc(C(=O)NO)cc2)c2ccccc12 (stereo not shown)	HDAC6	enzyme activity, inhibitor, fluorescence	31
COc1ccc(N(Cc2csc(-c3ccccc3)n2)C(=O)CCCCCC(=O)NO)cc1	HDAC6	enzyme activity, inhibitor	2.7
O=C1CCC(c2ccc(OCC(=O)OCCCCc3cn(CCCCCCN4CCc5c(c6ccccc6n5Cc5ccc(C(=O)NO)cc5)C4)nn3)cc2)C(=O)N1 (stereo not shown)	HDAC6	enzyme activity, inhibitor, fluorescence	49
CN(CCCOc1ccc(CC2SC(=O)NC2=O)cc1)c1ccccc1 (stereo not shown)	ACSL4	enzyme activity, inhibitor	600
CNS(=O)(=O)c1ccc(Nc2ncc(C(F)(F)F)c([C@H]3CC[C@](C)(O)CC3)n2)c(C)c1	CDK7 with cyclin H	enzyme activity, inhibitor, radiometric	2130
